ChEMBL document CHEMBL1149246, “Discovery of bicyclic thymidine analogues as selective and high-affinity inhibitors of Mycobacterium tuberculosis thymidine monophosphate kinase” (J Med Chem, 2004)
Calls of active or inactive are those of the source. The rule behind the calls is not given here.

T1: Thymidylate kinase (Mycobacterium tuberculosis, UniProt P9WKE1)
T1 sequence (P9WKE1 whole entry): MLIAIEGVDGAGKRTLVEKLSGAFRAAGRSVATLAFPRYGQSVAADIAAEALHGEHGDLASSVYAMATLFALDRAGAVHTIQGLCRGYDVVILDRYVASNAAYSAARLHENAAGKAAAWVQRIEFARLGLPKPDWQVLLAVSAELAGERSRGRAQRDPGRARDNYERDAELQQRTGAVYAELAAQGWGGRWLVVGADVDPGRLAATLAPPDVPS

T2: Thymidylate kinase (Homo sapiens, UniProt P23919)
T2 sequence (P23919 whole entry): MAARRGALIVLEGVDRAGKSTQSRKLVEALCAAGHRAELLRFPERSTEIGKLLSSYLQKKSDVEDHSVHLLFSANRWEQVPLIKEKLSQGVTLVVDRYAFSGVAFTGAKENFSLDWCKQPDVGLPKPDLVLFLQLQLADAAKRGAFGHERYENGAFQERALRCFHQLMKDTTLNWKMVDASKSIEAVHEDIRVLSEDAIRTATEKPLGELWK

T3: Thymidylate kinase (Homo sapiens) (UniProt P23919)
T3 sequence (whole entry): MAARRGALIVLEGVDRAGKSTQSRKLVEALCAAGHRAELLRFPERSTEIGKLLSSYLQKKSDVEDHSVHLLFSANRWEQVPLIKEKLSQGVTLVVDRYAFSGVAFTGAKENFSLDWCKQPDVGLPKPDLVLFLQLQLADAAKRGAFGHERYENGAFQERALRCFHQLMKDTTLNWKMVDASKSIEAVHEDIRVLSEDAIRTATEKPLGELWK

T4: Thymidylate kinase (Mycobacterium tuberculosis) (UniProt P9WKE1)
T4 sequence (whole entry): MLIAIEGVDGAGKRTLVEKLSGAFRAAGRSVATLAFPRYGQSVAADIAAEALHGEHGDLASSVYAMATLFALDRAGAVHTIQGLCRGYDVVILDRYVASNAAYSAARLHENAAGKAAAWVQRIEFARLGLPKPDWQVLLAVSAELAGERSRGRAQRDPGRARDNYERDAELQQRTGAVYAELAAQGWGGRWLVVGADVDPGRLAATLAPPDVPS

B1: Thymidylate kinase (Homo sapiens), P23919 (protein)
chain: MAARRGALIVLEGVDRAGKSTQSRKLVEALCAAGHRAELLRFPERSTEIGKLLSSYLQKKSDVEDHSVHLLFSANRWEQVPLIKEKLSQGVTLVVDRYAFSGVAFTGAKENFSLDWCKQPDVGLPKPDLVLFLQLQLADAAKRGAFGHERYENGAFQERALRCFHQLMKDTTLNWKMVDASKSIEAVHEDIRVLSEDAIRTATEKPLGELWK

Tests used:
Thymidylate kinase [1] = molecular target: T1, Thymidylate kinase; experiment: Inhibition of Mycobacterium tuberculosis TMPK by coupled spectrophotometric assay
Thymidylate kinase [2] = molecular target: T2, Thymidylate kinase; experiment: (§1) Inhibition of human TMPK by coupled spectrophotometric assay
Procedure, shortened: (§2)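 Thymidylate kinase activity (M. tuberculosis or human enzyme) measured by coupled spectrophotometric assay at 334 nm, following NADH consumption. Medium: 50 mM Tris-HCl pH 7.4, 50 mM KCl, 2 mM MgCl2, 0.2 mM NADH, 1 mM phosphoenol pyruvate, 2 units each lactate dehydrogenase, pyruvate kinase and nucleoside diphosphate kinase. ATP fixed at 0.5 mM, dTMP at 0.05 mM; analogue 0.1–2.5 mM.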

[3] = Selectivity index, Ki for human TMPK/Ki for Mycobacterium tuberculosis TMPK
[4] = molecular target: T3, Thymidylate kinase (Homo sapiens); experiment: Inhibition of human TMPK at 2 mM by coupled spectrophotometric assay; procedure, shortened: as §2
[5] = molecular target: T4, Thymidylate kinase (Mycobacterium tuberculosis); experiment: Inhibition of Mycobacterium tuberculosis TMPK at 1 mM by coupled spectrophotometric assay; procedure, shortened: as §2
[6] = compound: Cc1cn([C@H]2C[C@H](O)[C@@H](COP(=O)(O)O)O2)c(=O)[nH]c1=O; experiment: as §1; procedure, shortened: as §2

Molecule	Ki (Thymidylate kinase [1])	Ki (Thymidylate kinase [2])	Ratio Ki [3]	also measured
Cc1cn([C@@H]2O[C@H](CF)[C@@H](CN=[N+]=[N-])[C@H]2F)c(=O)[nH]c1=O	80 µM	–	–	–
Cc1cn([C@@H]2O[C@H](CO)[C@H]3CNC(=O)O[C@H]32)c(=O)[nH]c1=O	13.5 µM	1100 µM	81.5	–
Cc1cn([C@@H]2O[C@H](CO)[C@@H](CN=[N+]=[N-])[C@H]2F)c(=O)[nH]c1=O	165 µM	–	–	–
Cc1cn([C@H]2C[C@H](O)[C@@H](COP(=O)(O)O)O2)c(=O)[nH]c1=O	–	–	–	Selectivity index [3]: 1.1
Cc1cn([C@H]2C[C@H](CN=[N+]=N)[C@@H](CO)O2)c(=O)[nH]c1=O	40 µM	1040 µM	26	–
Cc1cn([C@@H]2C[C@H](CN=[N+]=[N-])[C@@H](CO)O2)c(=O)[nH]c1=O	29 µM	–	–	Activity [4]: inactive
Cc1cn([C@@H]2O[C@H](CO)[C@@H](CN)[C@H]2Cl)c(=O)[nH]c1=O	390 µM	–	–	–
Cc1cn([C@H]2C[C@H](O)[C@@H](CO)O2)c(=O)[nH]c1=O [DOXRIBTIMINE]	–	180 µM	–	–
Cc1cn([C@@H]2O[C@H](CO)[C@H]3CNC(=S)O[C@H]32)c(=O)[nH]c1=O	3.5 µM	700 µM	200	–
Cc1cn([C@H]2C[C@H](CN)[C@@H](CO)O2)c(=O)[nH]c1=O	–	220 µM	3.9	–
Cc1cn([C@@H]2O[C@H](CO)[C@@H](CN=[N+]=[N-])[C@H]2Cl)c(=O)[nH]c1=O	180 µM	–	–	–
Cc1cn([C@@H]2O[C@H](CO)[C@@H](CN)[C@H]2F)c(=O)[nH]c1=O	–	–	–	Activity [5]: inactive
B1	–	–	–	Km [6]: 5 µM
